From ChEMBL document CHEMBL1122183, “Enhanced antitumor properties of 3'-(4-morpholinyl) and 3'-(4-methoxy-1-piperidinyl) derivatives of 3'-deaminodaunorubicin” (1982)
Several values for one entry are separate records, joined by “and”; a condition that tells them apart may be missing. Equal entries are not always repeated. Each block holds one molecule with its values, some of them ahead of it.

Experiments:
[1] = tested on: L1210; test: Concentration of drug necessary to reduce by 50% the incorporation of tritiated uridine in the RNA of actively growing L1210 cells.; format: functional, Mus musculus; conditions: read-out: ED50 (the source's name)
In short: (§1)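 Actively growing L1210 cells. Drug first dissolved in Me2SO, giving 1% final Me2SO. Incorporation of [3H]thymidine into DNA and [3H]uridine into RNA measured. ED50 is the drug concentration that reduces incorporation by 50%.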

[2] = organism: Mus musculus; test: Percentage rate of O2 consumption by liver microsomes and NADPH in the presence compared to the rate in presence of doxorubicin.; format: functional
In short: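 Rate of O2 consumption by liver microsomes with NADPH measured with the analogue at a single drug concentration. Expressed as a percentage of the rate obtained with doxorubicin.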

[3] = tested on: P388; test: Antitumor efficacy at optimal dose of compound was measured against P388 leukemia in mice; format: functional, Mus musculus
In short: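 Mice inoculated ip with P388 cells on day 0, then dosed on days 5, 9 and 13 across a series of doses, under NCI protocols. % T/C is the ratio of mean survival time of treated to untreated mice ×100; T/C >120 taken as active. Values are averages of two tests, or one test where only one was run.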

[4] = tested on: L1210; test: Concentration of drug necessary to reduce by 50% the incorporation of tritiated thymidine in the DNA of actively growing L1210 cells; format: functional, Mus musculus; conditions: read-out: ED50 (the source's name); in short: as §1
[5] = tested on: Nucleic Acid; test: Thermal denaturation temperature (Tm) of isolated calf thymus helical DNA was measured; format: functional; conditions: Bos taurus
In short: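 Calf thymus DNA (P) 5.2 × 10^-5 M and drug 5.2 × 10^-6 M in 0.01 M phosphate buffer, pH 7, with EDTA and 5% final Me2SO. ΔTm is Tm of the DNA–drug complex minus Tm of DNA alone. Values <1 are read as insignificant binding.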

EC50 [1]: 100 nM and 14 nM
EC50 [4]: 760 nM and 340 nM
Compound: COc1cccc2c1C(=O)c1c(O)c3c(c(O)c1C2=O)C[C@@](O)(C(C)=O)C[C@@H]3OC1CC(N2CCOCC2)C(O)C(C)O1 (stereo partly specified)
O2 consumption [2]: 25%
T/C [3]: 166%
ΔTm [5]: 6.1 °C

EC50 ([1]; Mus musculus, L1210): 580 nM
EC50 ([4]; Mus musculus, L1210): 1500 nM
Compound: COc1cccc2c1C(=O)c1c(O)c3c(c(O)c1C2=O)C[C@@](O)(C(=O)CO)C[C@@H]3O[C@H]1C[C@H](N)[C@H](O)[C@H](C)O1 [DOXORUBICIN]
O2 consumption [2]: 100%
T/C [3]: 160%
ΔTm [5]: 13.4 °C

EC50 ([1]; Mus musculus, L1210): 50 nM
EC50 ([4]; Mus musculus, L1210): 500 nM
Compound: COc1cccc2c1C(=O)c1c(O)c3c(c(O)c1C2=O)C[C@@](O)(C(C)=O)C[C@@H]3OC1CC(N2CCCCC2)C(O)C(C)O1 (stereo partly specified)
O2 consumption [2]: 8%
T/C [3]: 177%
ΔTm [5]: 16.8 °C

EC50 ([1]; Mus musculus, L1210): 330 nM
EC50 ([4]; Mus musculus, L1210): 660 nM
Compound: COc1cccc2c1C(=O)c1c(O)c3c(c(O)c1C2=O)C[C@@](O)(C(C)=O)C[C@@H]3O[C@H]1C[C@H](N)[C@H](O)[C@H](C)O1 [DAUNORUBICIN]
T/C [3]: 130%

More lines, now with the values behind:

Compound: COc1cccc2c1C(=O)c1c(O)c3c(c(O)c1C2=O)C[C@@](O)(C(C)O)C[C@@H]3O[C@H]1C[C@H](N2CCC(OC)CC2)[C@H](O)[C@H](C)O1 (stereo partly specified)
EC50 ([1]; Mus musculus, L1210): 80 nM
O2 consumption [2]: 64%
T/C [3]: 199%
EC50 ([4]; Mus musculus, L1210): 580 nM
ΔTm [5]: 9.5 °C

Compound: COc1cccc2c1C(=O)c1c(O)c3c(c(O)c1C2=O)C[C@@](O)(C(C)=O)C[C@@H]3OC1CC(NC2CCCCC2)C(O)C(C)O1 (stereo partly specified)
EC50 ([1]; Mus musculus, L1210): 16000 nM
O2 consumption [2]: 57%
EC50 ([4]; Mus musculus, L1210): 64000 nM
ΔTm [5]: 0.7 °C

Compound: COc1cccc2c1C(=O)c1c(O)c3c(c(O)c1C2=O)C[C@@](O)(C(C)=O)C[C@@H]3OC1CC(NC2CCOCC2)C(O)C(C)O1 (stereo partly specified)
EC50 ([1]; Mus musculus, L1210): 610 nM
O2 consumption [2]: 68%
T/C [3]: 136%
EC50 ([4]; Mus musculus, L1210): 2000 nM
ΔTm [5]: 4 °C

Compound: COc1cccc2c1C(=O)c1c(O)c3c(c(O)c1C2=O)C[C@@](O)(C(C)O)C[C@@H]3O[C@H]1C[C@H](N2CCCCC2)[C@H](O)[C@H](C)O1 (stereo partly specified)
EC50 ([1]; Mus musculus, L1210): 40 nM
T/C [3]: 162%
EC50 ([4]; Mus musculus, L1210): 620 nM
ΔTm [5]: 12.9 °C

Compound: COc1cccc2c1C(=O)c1c(O)c3c(c(O)c1C2=O)C[C@@](O)(C(C)O)C[C@@H]3O[C@H]1C[C@H](N2CCOCC2)[C@H](O)[C@H](C)O1 (stereo partly specified)
EC50 ([1]; Mus musculus, L1210): 530 nM
O2 consumption [2]: 29%
T/C [3]: 153%
EC50 ([4]; Mus musculus, L1210): 2200 nM
ΔTm [5]: 4.1 °C

Compound: COc1cccc2c1C(=O)c1c(O)c3c(c(O)c1C2=O)C[C@@](O)(C(C)=O)C[C@@H]3OC1CC(N2CCC(OC)CC2)C(O)C(C)O1 (stereo partly specified)
EC50 ([1]; Mus musculus, L1210): 120 nM
O2 consumption [2]: 82%
T/C [3]: 199%
EC50 ([4]; Mus musculus, L1210): 630 nM
ΔTm [5]: 13.3 °C
